Results on 3 compounds are retold here after article PMC4501086 (Nature, 2014).

pIC50, pKi: −log10 of the molar value. Where two headings read alike, the source gives them in different places. Bounds are passed on as bounds.

In series [1] the test system is CD69 expression in anti-IgM stimulated whole blood. Description: anti-IgM stimulated human whole blood, FACS for CD69. The following applies: read-out: anti-IgM stimulated whole blood CD69 expression IC50. The format is cell-based.
Series [2] has as its system chronic lymphocytic leukaemia (CLL) and non-Hodgkin's lymphoma. The following applies: cited from earlier work.
In another series the target is p110β (Homo sapiens, UniProt P42338). Description: PI3K isoform inhibition, Ki and IC50. The format is biochemical.
p110β, sequence (P42338 whole entry, species assumed, canonical isoform): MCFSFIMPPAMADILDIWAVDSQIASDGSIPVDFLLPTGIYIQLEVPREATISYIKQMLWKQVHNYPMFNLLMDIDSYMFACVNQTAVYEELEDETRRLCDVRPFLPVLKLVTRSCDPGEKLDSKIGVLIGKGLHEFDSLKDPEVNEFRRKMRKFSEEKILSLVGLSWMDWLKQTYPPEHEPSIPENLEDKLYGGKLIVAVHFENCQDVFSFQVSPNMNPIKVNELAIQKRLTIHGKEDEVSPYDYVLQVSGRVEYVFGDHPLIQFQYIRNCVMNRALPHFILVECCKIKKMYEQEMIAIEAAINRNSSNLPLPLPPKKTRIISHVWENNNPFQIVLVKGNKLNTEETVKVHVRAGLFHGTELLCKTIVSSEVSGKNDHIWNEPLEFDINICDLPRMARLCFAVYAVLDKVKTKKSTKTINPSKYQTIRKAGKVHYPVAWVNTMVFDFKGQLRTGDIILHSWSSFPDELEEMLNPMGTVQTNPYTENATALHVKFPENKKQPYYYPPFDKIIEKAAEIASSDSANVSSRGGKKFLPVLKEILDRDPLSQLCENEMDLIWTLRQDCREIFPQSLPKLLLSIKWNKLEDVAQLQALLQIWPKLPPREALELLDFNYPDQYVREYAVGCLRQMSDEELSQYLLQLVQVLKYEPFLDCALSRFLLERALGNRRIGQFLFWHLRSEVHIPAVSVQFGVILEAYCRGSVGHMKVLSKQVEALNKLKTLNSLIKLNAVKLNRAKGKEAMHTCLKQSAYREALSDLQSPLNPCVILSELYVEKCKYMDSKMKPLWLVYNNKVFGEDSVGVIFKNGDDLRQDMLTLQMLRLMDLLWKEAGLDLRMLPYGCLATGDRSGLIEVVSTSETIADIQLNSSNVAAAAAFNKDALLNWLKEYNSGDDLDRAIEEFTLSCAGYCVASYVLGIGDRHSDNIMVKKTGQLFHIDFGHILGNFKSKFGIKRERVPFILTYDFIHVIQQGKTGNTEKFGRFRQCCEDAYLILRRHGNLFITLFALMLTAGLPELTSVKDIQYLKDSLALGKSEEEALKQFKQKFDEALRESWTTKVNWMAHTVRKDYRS
p110β, sequence (P27986 whole entry partner, species assumed, canonical isoform): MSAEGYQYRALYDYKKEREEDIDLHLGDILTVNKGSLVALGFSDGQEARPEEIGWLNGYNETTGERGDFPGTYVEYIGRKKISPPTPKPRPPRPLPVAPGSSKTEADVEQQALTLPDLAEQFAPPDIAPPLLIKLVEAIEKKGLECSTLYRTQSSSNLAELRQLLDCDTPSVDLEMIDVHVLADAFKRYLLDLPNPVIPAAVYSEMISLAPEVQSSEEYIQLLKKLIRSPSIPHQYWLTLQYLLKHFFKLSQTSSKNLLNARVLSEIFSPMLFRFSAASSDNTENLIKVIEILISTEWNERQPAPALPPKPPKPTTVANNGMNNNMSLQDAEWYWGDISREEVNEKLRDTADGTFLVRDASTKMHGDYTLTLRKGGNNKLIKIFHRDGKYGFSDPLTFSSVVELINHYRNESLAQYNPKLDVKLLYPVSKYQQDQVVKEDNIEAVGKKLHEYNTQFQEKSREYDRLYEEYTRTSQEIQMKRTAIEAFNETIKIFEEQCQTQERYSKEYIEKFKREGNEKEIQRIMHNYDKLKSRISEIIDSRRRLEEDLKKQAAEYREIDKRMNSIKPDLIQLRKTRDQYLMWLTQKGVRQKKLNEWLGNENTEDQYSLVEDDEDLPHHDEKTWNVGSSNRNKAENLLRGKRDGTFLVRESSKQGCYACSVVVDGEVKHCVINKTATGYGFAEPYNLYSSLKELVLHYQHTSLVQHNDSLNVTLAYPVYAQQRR
The next series deals with p110α (Homo sapiens, UniProt P42336). The series can be described thus: PI3K isoform inhibition, Ki and IC50. In kind it is biochemical.
p110α, sequence (P42336 whole entry, species assumed, canonical isoform): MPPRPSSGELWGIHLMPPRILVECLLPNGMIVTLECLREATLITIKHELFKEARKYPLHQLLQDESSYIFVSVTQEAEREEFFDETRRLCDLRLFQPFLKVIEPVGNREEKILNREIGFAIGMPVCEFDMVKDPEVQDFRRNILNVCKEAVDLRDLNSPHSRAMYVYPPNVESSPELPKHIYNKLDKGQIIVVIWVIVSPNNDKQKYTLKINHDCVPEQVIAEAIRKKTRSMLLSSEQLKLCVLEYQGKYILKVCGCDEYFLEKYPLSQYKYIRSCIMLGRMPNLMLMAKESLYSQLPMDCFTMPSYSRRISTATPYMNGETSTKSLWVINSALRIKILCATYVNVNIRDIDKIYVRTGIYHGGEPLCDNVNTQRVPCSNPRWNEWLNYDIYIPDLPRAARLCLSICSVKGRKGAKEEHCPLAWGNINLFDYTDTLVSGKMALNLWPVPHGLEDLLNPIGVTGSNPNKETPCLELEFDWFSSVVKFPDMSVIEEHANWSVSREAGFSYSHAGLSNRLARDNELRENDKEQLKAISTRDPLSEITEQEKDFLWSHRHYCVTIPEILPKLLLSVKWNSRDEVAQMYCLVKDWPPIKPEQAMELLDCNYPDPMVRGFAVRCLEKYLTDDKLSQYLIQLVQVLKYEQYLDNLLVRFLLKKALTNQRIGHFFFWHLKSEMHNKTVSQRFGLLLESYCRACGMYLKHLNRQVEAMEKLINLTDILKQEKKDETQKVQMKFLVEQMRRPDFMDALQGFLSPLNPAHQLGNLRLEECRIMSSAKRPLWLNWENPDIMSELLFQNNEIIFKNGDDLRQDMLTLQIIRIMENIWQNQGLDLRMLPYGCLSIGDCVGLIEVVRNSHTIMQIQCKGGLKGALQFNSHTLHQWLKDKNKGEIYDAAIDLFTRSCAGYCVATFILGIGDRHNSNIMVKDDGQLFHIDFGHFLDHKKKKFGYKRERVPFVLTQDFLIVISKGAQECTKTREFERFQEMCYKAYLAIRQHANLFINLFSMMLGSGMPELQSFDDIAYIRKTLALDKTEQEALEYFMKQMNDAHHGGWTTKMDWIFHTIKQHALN
p110α, sequence (P27986 whole entry partner, species assumed, canonical isoform): as the sequence (P27986 whole entry partner, species assumed, canonical isoform) above
The next series relates to 4T1 cells. The series can be described thus: Proliferation of 4T1 cells in vitro. The following applies: 4 h treatment, washing, MTS staining after 48 h culture. The format is cell-based, mouse.
A further series addresses p110δ (Homo sapiens, UniProt O00329). The series can be described thus: PI3K isoform inhibition, Ki and IC50. In kind it is biochemical.
The next series relates to 4T1 tumour. Description: 4T1 breast cancer model, orthotopic in mammary fat pad, oral PI-3065. The format is in vivo, female WT BALB/c mice. To be noted: 75 mg/kg daily per os. An outline of the steps: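 Luciferase-labelled 4T1 cells (10^5) inoculated into the mammary/breast fat pad 12 h after the first oral dose of vehicle or test compound (75 mg/kg daily, 36 days). Tumour growth followed by luciferase imaging and caliper volume. Tumour weight and luciferase activity measured in tumours excised 35 days after inoculation. Metastasis incidence by H&E histology as % of tumour-bearing mice. Body weight change from day 0. Mann-Whitney test.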

A further series has as its system 72 protein kinases. The series can be described thus: KinaseProfiler assay. The format is biochemical. To be noted: at ≤ 10 μM.
For series [3], the system named is pancreatic ductal adenocarcinoma (PDAC). Description: KPC model of pancreatic ductal adenocarcinoma, treatment of palpable disease. The format is in vivo, KPC mice. In short, it runs like this:
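KPC mice (endogenous mutant KrasG12D and p53R172H in Pdx1+ pancreatic cells) developed palpable disease before vehicle or test compound (75 mg/kg) began. Read-outs were survival, macrometastases and pathology by H&E, Treg (% of CD4+) and CD44high cells (% of CD8+) in draining lymph nodes, and CD8+ cells (% of CD45+) in normal pancreas versus PDAC lesions. Mann-Whitney test.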

A further series concerns the target p110γ (Homo sapiens, UniProt P48736). The series can be described thus: PI3K isoform inhibition, Ki and IC50. In kind it is biochemical.
Setting [4] is: 36 consecutive days, 4T1 tumour-bearing mice.
The mark [5] stands for this setting: 75 mg/kg, treatment after palpable disease.

p110γ, sequence (P48736 whole entry, species assumed, canonical isoform): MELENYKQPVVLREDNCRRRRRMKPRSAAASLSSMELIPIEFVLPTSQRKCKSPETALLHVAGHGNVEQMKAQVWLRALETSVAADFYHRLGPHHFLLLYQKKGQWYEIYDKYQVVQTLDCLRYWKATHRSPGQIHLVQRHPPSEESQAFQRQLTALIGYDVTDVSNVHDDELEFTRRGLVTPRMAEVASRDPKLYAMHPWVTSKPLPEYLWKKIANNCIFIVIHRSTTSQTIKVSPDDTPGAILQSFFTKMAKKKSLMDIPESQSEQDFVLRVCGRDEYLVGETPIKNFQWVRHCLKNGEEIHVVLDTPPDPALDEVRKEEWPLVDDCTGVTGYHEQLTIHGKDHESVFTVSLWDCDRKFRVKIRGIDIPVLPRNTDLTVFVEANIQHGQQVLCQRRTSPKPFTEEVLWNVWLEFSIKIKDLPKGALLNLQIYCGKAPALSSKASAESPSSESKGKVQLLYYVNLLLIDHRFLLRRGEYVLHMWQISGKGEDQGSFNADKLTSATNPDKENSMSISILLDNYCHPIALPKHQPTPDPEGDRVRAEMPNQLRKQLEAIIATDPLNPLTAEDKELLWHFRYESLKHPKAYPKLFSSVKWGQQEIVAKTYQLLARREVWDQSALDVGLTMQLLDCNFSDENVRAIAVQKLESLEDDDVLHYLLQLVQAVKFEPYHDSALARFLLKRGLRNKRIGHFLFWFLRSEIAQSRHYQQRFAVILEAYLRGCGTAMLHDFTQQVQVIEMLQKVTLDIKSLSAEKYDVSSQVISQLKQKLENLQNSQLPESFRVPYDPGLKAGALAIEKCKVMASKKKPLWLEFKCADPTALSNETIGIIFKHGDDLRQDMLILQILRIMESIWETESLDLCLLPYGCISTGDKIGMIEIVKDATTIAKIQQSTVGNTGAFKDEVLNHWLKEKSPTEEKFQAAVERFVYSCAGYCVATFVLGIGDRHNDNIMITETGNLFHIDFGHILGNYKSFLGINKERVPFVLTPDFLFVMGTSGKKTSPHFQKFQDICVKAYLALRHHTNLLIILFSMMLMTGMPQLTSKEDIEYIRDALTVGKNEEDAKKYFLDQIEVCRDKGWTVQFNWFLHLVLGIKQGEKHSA
p110δ, sequence (O00329 whole entry, species assumed, canonical isoform): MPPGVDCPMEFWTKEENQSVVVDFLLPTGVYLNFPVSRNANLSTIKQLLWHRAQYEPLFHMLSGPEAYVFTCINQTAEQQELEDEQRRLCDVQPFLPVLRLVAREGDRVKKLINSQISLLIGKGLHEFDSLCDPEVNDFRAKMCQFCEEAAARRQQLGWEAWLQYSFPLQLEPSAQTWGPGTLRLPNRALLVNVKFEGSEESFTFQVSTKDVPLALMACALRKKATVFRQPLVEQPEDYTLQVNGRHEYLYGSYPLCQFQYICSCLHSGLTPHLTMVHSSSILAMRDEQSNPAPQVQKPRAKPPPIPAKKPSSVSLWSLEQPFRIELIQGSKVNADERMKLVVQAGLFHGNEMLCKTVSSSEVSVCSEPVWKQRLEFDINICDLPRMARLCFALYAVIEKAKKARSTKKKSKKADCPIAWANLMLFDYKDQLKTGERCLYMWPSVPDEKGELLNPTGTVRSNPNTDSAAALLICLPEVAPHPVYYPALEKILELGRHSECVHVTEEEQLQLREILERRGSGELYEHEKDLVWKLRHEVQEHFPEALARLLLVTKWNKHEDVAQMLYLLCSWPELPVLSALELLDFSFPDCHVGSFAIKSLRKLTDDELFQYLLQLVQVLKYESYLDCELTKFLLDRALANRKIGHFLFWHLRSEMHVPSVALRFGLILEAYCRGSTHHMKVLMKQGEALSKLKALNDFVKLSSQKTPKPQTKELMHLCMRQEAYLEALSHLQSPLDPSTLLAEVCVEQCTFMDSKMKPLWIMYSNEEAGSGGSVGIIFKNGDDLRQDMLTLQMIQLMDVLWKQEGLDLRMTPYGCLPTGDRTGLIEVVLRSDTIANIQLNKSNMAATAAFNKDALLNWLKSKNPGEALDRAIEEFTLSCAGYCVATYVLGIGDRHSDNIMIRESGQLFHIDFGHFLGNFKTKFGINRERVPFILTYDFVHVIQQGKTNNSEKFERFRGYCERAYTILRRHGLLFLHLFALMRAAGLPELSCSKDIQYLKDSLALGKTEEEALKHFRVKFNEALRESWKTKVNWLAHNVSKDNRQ
p110δ, sequence (P27986 whole entry partner, species assumed, canonical isoform): as the sequence (P27986 whole entry partner, species assumed, canonical isoform) above

Usually pIC50 stands for the negative decadic logarithm of the IC50, by convention in mol/L. Regarding `CC[C@H](Nc1ncnc2[nH]cnc12)c1nc2cccc(F)c2c(=O)n1-c1ccccc1` [Idelalisib], in series [1] (Homo sapiens), the negative logarithm of the IC50 (pIC50) was 7.22. Further, in series [2], the “therapeutic impact in patients” value is given as “impressive therapeutic impact”.
Take `Cc1ccccc1-n1c(Cn2cnc3c(N)ncnc32)nc2cccc(C)c2c1=O` [IC87114]: the negative-log IC50 (pIC50) in series [1] (human whole blood, anti-IgM, FACS for CD69) is 5.46.
In general, pKi refers to the Ki on a negative log10 scale, so that one unit is a factor of ten. A low value points to a large Ki. With `Fc1ccc2[nH]ccc2c1-c1nc(N2CCOCC2)c2sc(CN3CCN(CC4CC4)CC3)cc2n1` [PI-3065], the negative logarithm of the IC50 (pIC50) in [1] (Homo sapiens) was 7.42. Also, at p110β, the pIC50 is 6.22 and the negative logarithm of the Ki (pKi) is 6.89. Further, at p110α, the negative logarithm of the Ki (pKi) is 6.96. For the same compound, in the series with 4T1 cells, the “in vitro growth inhibition of 4T1 cells” value was “not growth-inhibited”. Further, the negative logarithm of the Ki (pKi) at p110δ was 8.82. Further, in the series on 4T1 tumour (setting [4]), the body weight loss entry is recorded as “did not induce weight loss” and the “tolerability of long-term administration” value was “well-tolerated”. Also, in the series on 4T1 tumour (36 days), the 4T1 metastasis entry was “suppressed” and the 4T1 tumour growth result is on record as “suppressed”. The “activity against 72 protein kinases” value in the series on 72 protein kinases is “No significant activity”. Moreover, in series [3] (setting [5]), the “incidence of metastases and other disease-associated pathologies” value is “reduced”; the “survival of KPC mice” value is “prolonged survival”. Besides, the “infiltrating CD8+ T cells in pancreatic lesions” value in [3] (14 days after treatment) is reported as “relatively more”. In [3] (after 7 days of treatment), the “levels of CD44high CD8+ lymphocytes in the draining lymph nodes” value was “higher levels” and the “relative abundance of peripheral Treg in lymph nodes” value was “reduced”. On p110γ, this compound gave a pIC50 below 5.00 and a pKi of 6.03.
